Bioassay records (PubChem BioAssay)
A selection: hits, their analogues and other compounds. The true share with any hit is near 0.8%.
FXIa inh mix – inhibitors of human coagulation factor XIa, pooled mixtures | inhibition, % at 5 µM | AID 680 | purified FXIa, fluorogenic substrate | P03951 | 62,000 compounds, 0.19% hits;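 note: each value is inhibition by a whole ten-compound pool holding the compound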
Target sequence (P03951 19-387 limits assumed): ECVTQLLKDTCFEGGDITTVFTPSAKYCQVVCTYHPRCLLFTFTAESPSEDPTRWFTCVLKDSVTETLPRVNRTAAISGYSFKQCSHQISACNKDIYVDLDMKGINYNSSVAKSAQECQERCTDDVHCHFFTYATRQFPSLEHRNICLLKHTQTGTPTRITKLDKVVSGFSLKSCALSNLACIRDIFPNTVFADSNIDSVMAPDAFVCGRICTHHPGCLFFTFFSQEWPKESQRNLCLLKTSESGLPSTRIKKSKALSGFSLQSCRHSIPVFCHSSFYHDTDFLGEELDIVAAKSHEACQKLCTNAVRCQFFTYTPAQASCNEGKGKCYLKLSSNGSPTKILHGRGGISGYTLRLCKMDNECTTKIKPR
Target sequence (P03951 388-625 limits assumed): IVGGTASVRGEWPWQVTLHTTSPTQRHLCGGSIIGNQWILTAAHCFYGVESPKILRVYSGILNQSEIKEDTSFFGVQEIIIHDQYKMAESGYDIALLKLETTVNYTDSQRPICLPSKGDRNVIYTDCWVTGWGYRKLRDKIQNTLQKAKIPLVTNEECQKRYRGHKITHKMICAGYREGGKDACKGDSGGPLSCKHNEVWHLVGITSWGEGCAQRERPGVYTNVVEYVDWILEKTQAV
AP ELISA ortho – alternative pathway complement inhibition, orthogonal assay; Human serum alternative complement pathway, LPS-coated ELISA, C3 deposition; tested in compound mixtures; inhibition, % at 5 µM; 62,000 compounds, 0.08% hits;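 active = inhibition above 30% in each of the two pooled mixtures holding the compound, so the lower value exceeds 30%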
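Test system: human serum alternative complement pathway, C3 deposition on LPS-coated wells; also added: Plate-bound LPS; doses: 5 µM per compound in ten-compound mixtures; schedule: 1 h at 37 °C; detection: Anti-C3 ELISA, OD 450 nm; evaluation: percent inhibition of C3 deposition onto LPS; repeats: two pool placements per compound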
Cathepsin G inh – cathepsin G (human) inhibition. 62,000 compounds, 0.2% hits. P08311. inhibition, % at 5 µM (by protocol). AID 581. purified enzyme, AMC-tetrapeptide fluorescence, pooled mixtures;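 active = inhibition above 20% in each of the two mixture wells holding the compound; inactive = inhibition of 20% or less in either well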
FXIIa mix inh – inhibitors of human coagulation factor XIIa, pooled mixtures | 62,000 compounds, 0.2% hits | P00748 | inhibition, % at 5 µM | purified FXIIa, fluorogenic substrate
C1s inh – human complement C1s inhibition. P09871. purified C1s, fluorogenic AMC substrate, pooled mixtures. mean inhibition % of two 10-compound mixtures (stronger effect = higher value), % at 5 µM (by protocol). 62,000 compounds, 0.16% hits;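 active = inhibition above 20% in each of the two 10-compound mixture wells holding the compound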
mHtt clearance – mutant huntingtin protein clearance; HeLa Exon1htt(103Q)mCFP, aggregate imaging; zero = plate's median compound well; inhibition, % at 1.5 µM; 47,000 compounds, 0.42% hits; AID 853;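 active = inhibition of aggregate fluorescence above about 70%, also judged a hit by eye on the cell image, limit read from the data, passing the limit was not always enough; inconclusive = no rule stated for this call; inactive = not judged a hit on image review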;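 note: cells exposed to compound for three days before fixation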
Numbers stand for hits; 0 = inactive; ? = inconclusive; - = no result shown. Cut-off read from the data, not from the text of the source, unless noted: active = inhibition above about 20% (passing the limit was not always enough); inactive = the rest.

SMILES	FXIa inh mix	AP ELISA ortho	Cathepsin G inh	FXIIa mix inh	C1s inh	mHtt clearance
N#C/C(C(=O)NCc1ccco1)=C1/SC(Cc2ccc(F)cc2)C(=O)N1c1ccccc1 (stereo not drawn)	26	0	0	0	0	-
CCOC(=O)c1sc(NC(=O)C(CC)Sc2nnc3c4ccccc4n(C(C)C)c3n2)nc1C (stereo not drawn)	-	-	-	-	-	0
Cc1ccc(C(C)n2cc(C(=O)NCc3cccnc3)nn2)cc1 (stereo not drawn)	0	0	0	0	0	0
CC1=CCC(Cc2nc3ccccc3o2)C1(C)C (stereo not drawn)	0	0	0	0	0	77
O=C(NCCCn1ccnc1)c1noc2c1CCCC2	0	0	0	0	0	-
CC(C)(C)OC(=O)N[C@@H](Cc1ccccc1)c1nnc(S(=O)(=O)Cc2cccc(F)c2)o1	0	0	63	0	0	-
O=C(O)c1cccc(S(=O)(=O)Nc2ccc3c(c2)OCO3)c1	0	0	0	0	0	-
O=C(CSc1nc2ccsc2c(=O)n1NC(=O)c1ccccc1)NCc1ccco1	0	0	0	0	0	70
O=C(Nc1ccc2c(c1)OCO2)c1ccc(Br)s1	0	0	0	0	0	0
O=C(Cc1ccccc1)NCc1nc2ccccc2[nH]1	-	-	-	-	-	88
CC(C)(C)OC(=O)N[C@H](Cc1ccccc1)C(=O)N1CCC(C(=O)O)CC1	0	0	0	0	0	0
COc1ccc(NC(=O)c2cc(-c3ccc(OC)c(OC)c3)on2)cc1OC	0	0	0	0	0	0
O=C(COC(=O)c1ccccn1)Nc1c(Cl)cccc1Cl	0	0	0	0	0	-
COc1ccc(-c2cc(C(=O)NCc3ccc(Cl)cc3)no2)cc1OC	0	0	55	0	0	0
CCCc1cc(C(=O)Nc2sc3c(c2C#N)CCC3)no1	0	0	0	0	0	82
CN(CC(=O)Nc1sccc1C#N)C1CCCCC1	0	0	0	0	0	0
Cc1cc(C)c2c(CC(=O)NCc3ccco3)coc2c1	0	0	0	0	21	0
CCOC(=O)c1c(NC(=O)CSc2nnc(-c3ccccc3C)n2C)sc(C(C)=O)c1C	0	0	0	0	0	76
CC12CCC(C(=O)NCC3CCCO3)(OC1=O)C2(C)C (stereo not drawn)	42	0	0	0	0	0
O=c1oc2ccccc2cc1-c1csc(Cc2nc(-c3ccc(Br)cc3)cs2)n1	-	-	-	-	-	0
CCN1C(=O)c2ccc(-c3nc4ccccc4c(=O)o3)cc2C1=O	0	0	39	0	0	-
Cc1ccc(NC(=O)CS(=O)CC(=O)Nc2cccc(C)c2C)cc1F (stereo not drawn)	0	0	0	0	0	0
Cc1cc(C)n(CCc2nc(-c3ccc(C)o3)cs2)n1	-	-	-	-	-	0
Cc1onc(-c2ccccc2)c1C(=O)NCC1COc2ccccc2O1 (stereo not drawn)	-	-	-	-	-	0
CCn1c(SCC(=O)Nc2nc(C)c(C(=O)OC)s2)nnc1C(C)C	0	0	0	0	0	-
SMILES	FXIa inh mix	AP ELISA ortho	Cathepsin G inh	FXIIa mix inh	C1s inh	mHtt clearance
O=C(Oc1ccc2c(c1)OCC2=O)c1ccccc1	0	0	0	0	43.1	0
O=S(=O)(Nc1ccc2nc(-c3ccc(Br)o3)[nH]c2c1)c1ccccc1	0	0	0	27.9	0	0
CC(C)n1c(SCCCc2ccccc2)nc2c1c(=O)[nH]c(=O)n2C	0	33	0	0	0	0
O=C(NCc1ccco1)c1ccc(=O)[nH]n1	-	-	-	-	-	72
O=C(C1=C(O)C(=O)N(CCN2CCOCC2)C1c1ccccc1)c1cccs1 (stereo not drawn)	0	0	0	0	0	0
O=C(Nc1nnc(-c2cccs2)o1)c1cccc(C(F)(F)F)c1	0	0	0	0	0	-
CCc1ccccc1NS(=O)(=O)c1ccc2[nH]cc(C(=O)NCC3CCCO3)c(=O)c2c1 (stereo not drawn)	0	0	0	0	0	94
Cc1ccc(-c2noc(CCC(=O)Nc3cccc(C#N)c3)n2)cc1	0	0	0	0	0	-
C/C(=N\O)C(=O)NCc1ccncc1	0	0	0	0	0	0
Cc1c(N=C2NC(=O)C(CC(=O)Nc3ccc(Cl)cc3)S2)c(=O)n(-c2ccccc2)n1C (stereo not drawn)	0	0	0	0	0	70
C=CCn1c(SCCC(=O)O)nc2c1c(=O)n(C)c(=O)n2C	0	0	0	0	0	-
Cc1c(NC(=O)Nc2ccc(Cl)cc2)c(=O)n(-c2ccccc2)n1C	0	0	0	0	0	-
O=C(CCN1C(=O)C2CC=C(Cl)CC2C1=O)Nc1ccccc1O (stereo not drawn)	0	0	0	0	0	-
C=CCOc1ccc(C2C(C(=O)c3cccs3)=C(O)C(=O)N2c2nnc(C)s2)cc1 (stereo not drawn)	-	-	-	-	-	0
CC12CCC(C(=O)NCc3ccc4c(c3)OCO4)(OC1=O)C2(C)C (stereo not drawn)	0	0	0	0	0	71
COc1ccc(C2C(C(=O)c3cccs3)=C(O)C(=O)N2c2nncs2)cc1 (stereo not drawn)	43	0	22	0	0	0
COc1ccccc1Nc1nc(-c2cccs2)cs1	0	0	0	0	58	0
O=C(O)c1cccc(NS(=O)(=O)c2ccc3nnn(O)c3c2)c1	0	0	0	37.4	0	0
COc1cc(OC)cc(C(=O)NCc2cccnc2)c1	0	0	0	0	0	75
O=C(Cn1c(CN2CCCCC2)nc2ccccc2c1=O)Nc1ccccc1	0	36	0	0	0	-
O=C(CCN1C(=O)CSC1=O)Nc1ccc(Br)cc1	-	-	-	-	-	0
CC(C)(C)NC(=O)C1CCC(C)(C(=O)O)C1(C)C (stereo not drawn)	0	0	0	0	0	-
CCCCn1c(-c2cc(Cl)ccc2OC)n[nH]c1=S	0	0	0	0	43	-
COC(=O)c1ccccc1NC(=O)c1cc(-c2ccc(OC)c(OC)c2)on1	0	0	0	0	0	71
O=C(NCCCn1ccnc1)c1noc2c1CCc1ccccc1-2	0	0	95	0	0	0
SMILES	FXIa inh mix	AP ELISA ortho	Cathepsin G inh	FXIIa mix inh	C1s inh	mHtt clearance
O=C1CC(N2CCN(c3ccc(Cl)c(Cl)c3)CC2)C(=O)N1 (stereo not drawn)	0	0	0	53	0	0
CCC(C)(C)n1nnnc1C(c1ccc(OC)c(OC)c1)N1CCN(c2ccc(OC)cc2)CC1 (stereo not drawn)	0	0	0	0	0	0
CC(=O)c1ccc(Cc2cnc(N)s2)cc1	0	0	0	21	0	0
COc1ccc(-n2nnc3c(SCC(=O)N4CCN(c5ccccc5)CC4)ncnc32)cc1	0	0	0	0	0	-
Cc1csc(CCc2nc(C)cs2)n1	0	0	0	22	0	0
COCCn1c(SCC(=O)N2CCCCC2)nc2cccnc21	0	0	0	0	0	-
